From ChEMBL document CHEMBL1121818, “Some reactions of 1,4-dihydropyridines with organic azides. Synthesis of 2,7-diazabicyclo[4.1.0]hept-3-enes with analgesic and antiprotozoal activity” (1981)

What was measured:
Assay type in all cases: functional
[1] = system: Mus musculus; assay: Analgesic activity was measured on phenylquinone writhing in mice at 128 mg/kg subcutaneous dose; conditions: sc
How it was run: (§1)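 Male Swiss albino mice, 18-22 g, five per group. Compound suspended in physiological saline with Tween 80 and given sc. 30 min later, 0.03% phenyl-p-benzoquinone given ip at 0.1 mL/10 g body weight. Total writhes per animal counted against a vehicle-treated control group. % change = (writhes treated/writhes control) × 100 − 100.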

[2] = system: Trichomonas vaginalis; assay: Compound was measured as concentration of compound required for 90% growth inhibition of Trichomonas vaginalis
How it was run: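 Tube dilution in modified TYM basal medium, with compound added in µg/mL of medium. Inoculum 1 × 10^5/mL T. vaginalis trophozoites pre-grown 48 h in the same medium. Incubated 24 and 48 h at 35 °C. Aliquots diluted in saline with 1% formaldehyde and counted in a Speirs-Levy chamber. MIC is the lowest concentration giving 90% growth inhibition.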

[3] = system: Mus musculus; assay: Analgesic activity was measured on phenylquinone writhing in mice at 64 mg/kg subcutaneous dose; conditions: sc; how it was run: as §1
[4] = system: Mus musculus; assay: Analgesic activity was measured of phenylquinone writhing in mice at 16 mg/kg subcutaneous dose; conditions: sc; how it was run: as §1
[5] = system: Mus musculus; assay: Analgesic activity was measured of phenylquinone writhing in mice at 32 mg/kg subcutaneous dose; conditions: sc; how it was run: as §1
[6] = system: Mus musculus; assay: Analgesic activity was measured of phenylquinone writhing in mice at 4 mg/kg subcutaneous dose; conditions: sc; how it was run: as §1
[7] = system: Mus musculus; assay: Analgesic activity was measured of phenylquinone writhing in mice at 64 mg/kg subcutaneous dose; conditions: sc; how it was run: as §1
[8] = system: Mus musculus; assay: Analgesic activity was measured of phenylquinone writhing in mice at 8 mg/kg subcutaneous dose; conditions: sc; how it was run: as §1
[9] = system: Mus musculus; assay: Analgesic activity was measured on phenylquinone writhing in mice at 50 mg/kg subcutaneous dose; conditions: sc; how it was run: as §1
[10] = system: Mus musculus; assay: Analgesic activity was measured on phenylquinone writhing in mice at 56 mg/kg subcutaneous dose; conditions: sc; how it was run: as §1

| SMILES | inhibition in vivo at 128 mg/kg [1] [%] | MIC [2] [µg/mL] | further results |
| --- | --- | --- | --- |
| O=S(=O)(c1ccccc1)N1[C@@H]2CC=CN[C@@H]21 (stereo partly drawn) | 47 | – | – |
| CC(=O)Nc1ccc(S(=O)(=O)N2[C@@H]3CC=CN(C)[C@@H]32)cc1 (stereo partly drawn) | 95 | < 10 | – |
| CN1C=CC[C@@H]2[C@H]1N2S(C)(=O)=O (stereo partly drawn) | 50 | < 10 | – |
| CN1C=CC[C@@H]2[C@H]1N2C#N | – | < 10 | inhibition in vivo at 64 mg/kg [3]: 86% |
| CN1C=CC[C@@H]2[C@H]1N2S(=O)(=O)c1ccc(N)cc1 (stereo partly drawn) | 97 | < 10 | inhibition in vivo at 16 mg/kg [4]: 45%; inhibition in vivo at 32 mg/kg [5]: 69%; inhibition in vivo at 4 mg/kg [6]: 23%; inhibition in vivo at 64 mg/kg [7]: 78%; inhibition in vivo at 8 mg/kg [8]: 40% |
| CN1C=CC[C@@H]2[C@H]1N2S(=O)(=O)c1ccccc1 (stereo partly drawn) | – | < 10 | inhibition in vivo at 64 mg/kg [3]: 92% |
| CC(=O)Oc1ccccc1C(=O)O [ASPIRIN] | – | – | inhibition in vivo at 50 mg/kg [9]: 50% |
| CCC(=O)O[C@](Cc1ccccc1)(c1ccccc1)[C@H](C)CN(C)C [PROPOXYPHENE] | – | – | inhibition in vivo at 56 mg/kg [10]: 50% |
